This is a sample that favours compounds with a hit; in the whole collection about 3.7% have one here.
Dynein cargo inh: dynein cargo transport inhibition | 3617.4 mouse cells, GR-EGFP nuclear translocation imaging; test concentration mostly 20 µM; stimulated with dexamethasone, 1 µM; stronger effect = lower value | z-score, hits read low | hit rate 0.47% among 220,000;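 active = plate z-score of nuclear minus cytoplasmic receptor signal below a set negative limit, without overly bright fluorescence or cell loss, cut at about -3.5 in these data, passing the limit was not always enough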;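 note: z-score of nuclear minus cytoplasmic ring GR-EGFP intensity difference per well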
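Buffer or medium: tet-free, stripped-serum medium; Also added: dexamethasone, 1.0 µM final; Technique: high-content fluorescence imaging after fixation; Times: 48 h induction, 1 h compound, 30 min dex at 37 °C; Read-out: per-cell GR-EGFP intensity, nucleus versus surrounding cytoplasmic ring, well-averaged.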
Beta2AR agonist: human beta-2 adrenergic receptor agonism by FAP; AID 504454; Am2.2-beta2AR cells, FAP receptor internalization, flow cytometry; hit rate 0.43% among 340,000; response, % (no concentration beside the values); P07550;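 active = response above a set limit, near 3 SD of response in nonfluorescent compounds, cut at about 42% in these data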
Mdm2-MdmX inh: inhibitors of human Mdm2/MdmX interaction; O15151+Q00987; SaOS-2 split-luciferase Mdm2/MdmX complementation, luminescence; inhibition, % at 8 µM; hit rate 3% among 330,000; AID 485346;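 active = inhibition of at least 50% at 8 µM in the primary screen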
MDM2 E3 inh: Mdm2 E3 ligase (human) inhibition | AID 1230 | signal enhancement, % at 5 µM | cell-based MDM2 ubiquitination luciferase reporter, 2 h; 0 = plate control, 100 = twice control, blank-subtracted | hit rate 0.11% among 210,000;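 active = signal enhancement of 30% or more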;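 note: luminescence tracks abundance of the self-degrading MDM2-luciferase fusion protein; higher signal means inhibition of MDM2 E3 ligase activity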
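Test system: mammalian cells stably expressing self-ubiquitinating, self-degrading MDM2 E3–luciferase fusion; Amount: 2000 cells in each well; Medium: DMEM; Schedule: 4 h settle plus 2 h compound, 37 °C; Technique: SteadyLite luciferase luminescence after 15 min room-temperature reagent incubation; Benchmarks: plate control and blank wells.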
UPR XBP1 act: adaptive UPR (XBP1) activation. hit rate 0.33% among 330,000. activation, % at 20 µM. CHO-XBP1 luciferase reporter, IRE1-XBP1 UPR activation, luminescence; percent of tunicamycin response, DMSO as zero;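 active = versus positive control, 20 µM dose yields 30% or more activation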;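 note: 100% = tunicamycin at 10 µg/mL and 0% = DMSO only wells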
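Material – CHO cell line with stable XBP1 luciferase reporter · Buffer or medium – F12 plus 10% FBS · Compound – single point, 20 µM final compound, 1% DMSO · Schedule – 16-18 h cell attachment at 37 °C, then 6 h compound exposure · Signal – Steady-Glo luminescence read · Benchmarks – high control tunicamycin 10 µg/mL final, low control DMSO vehicle only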
CHOP UPR activ: apoptotic UPR (CHOP) activation. AID 449763. CHO-CHOP luciferase reporter, luminescence; percent of tunicamycin response over DMSO baseline. activation, % at 10 µM. hit rate 0.34% among 330,000;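 active = at 10 µM dose, activation of 40% or more, normalized to positive control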;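 note: 100% = tunicamycin at 10 µg/mL and 0% = DMSO alone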
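Test system: CHO CHOP reporter cells. Input: 500 CHO-CHOP cells per well. Medium: F12 with 10% FBS. Technique: luciferase luminescence. Measure: percent activation relative to tunicamycin control. Dosing: 10 µM compound, 0.5% DMSO. Timing: 16-18 h cell attachment, then 6 h compound exposure, 37 °C.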
Mdm2-MdmX conf: human Mdm2/MdmX binding inhibition, confirmed; shares compounds with Mdm2-MdmX inh; luminescent assay; inhibition, % at 8 µM; hit rate 55% among 10,000; AID 489028; in the data active = inhibition above about 40%
FLuc counter: inhibits full-length luciferase, flagging false Mdm2/MdmX hits; inhibition, % at 8 µM; SaOS-2 full-length luciferase counterscreen, luminescence; shares compounds with Mdm2-MdmX inh; hit rate 77% among 6,200;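 active = mean inhibition at 8 µM reaching about 37%, which flags the compound as non-specific, limit read from the data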;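 note: p53-null SaOS-2 cells with luciferase driven by a doxycycline-inducible promoter; compound on cells about two nights before reading with doxycycline added after day one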
The depositor's hits bear a star.

How did CCC(=O)Nc1ccc(NC(=O)CSc2nc3c(c(=O)n(C)c(=O)n3C)n2CC)cc1 do in these assays?
Beta2AR agonist: 5; Mdm2-MdmX inh: 9; UPR XBP1 act: 0; CHOP UPR activ: -1

Results for O=S(=O)(NCc1csc(-c2cccs2)n1)c1cccc(C(F)(F)F)c1 ?
Dynein cargo inh: 0.58; Beta2AR agonist: -5; Mdm2-MdmX inh: 23; MDM2 E3 inh: -5; UPR XBP1 act: 0; CHOP UPR activ: 0

Results for COc1ccc(CNCc2cc(Cl)ccc2O)cc1 ?
Beta2AR agonist: 7; Mdm2-MdmX inh: -17; UPR XBP1 act: 0; CHOP UPR activ: -1

How did C=C(C)C1CC=C(C)/C(=N/NC(=O)CCC(=O)Nc2ccccc2Cl)C1 (centres undefined) do in these assays?
Beta2AR agonist: -30; Mdm2-MdmX inh: 17; UPR XBP1 act: 2; CHOP UPR activ: -1

How did COc1ccc(OCC(O)Cn2c(=N)n(Cc3ccccc3)c3ccccc32)cc1 (centres undefined) do in these assays?
Dynein cargo inh: inactive; Beta2AR agonist: 16; Mdm2-MdmX inh: 54*; MDM2 E3 inh: 0; UPR XBP1 act: 1; CHOP UPR activ: 0; Mdm2-MdmX conf: 43*; FLuc counter: 65*

How did COC(=O)c1ccc(OCC2c3cc(OC)c(OC)cc3CCN2C(=O)c2ccco2)cc1 (centres undefined) do in these assays?
Dynein cargo inh: -0.34; Beta2AR agonist: 3; Mdm2-MdmX inh: 53*; MDM2 E3 inh: -9; UPR XBP1 act: 0; CHOP UPR activ: 0; Mdm2-MdmX conf: 43*; FLuc counter: 71*

How did CC(=O)[C@@]1(O)[C@H](C)CC2C3CC=C4CC(OP(=O)(O)O)CC[C@]4(C)C3CC[C@@]21C (some centres undefined) do in these assays?
Beta2AR agonist: -5; Mdm2-MdmX inh: -37; UPR XBP1 act: -1; CHOP UPR activ: 1

How did Cc1sc2ncnc(Sc3nnnn3-c3ccccc3)c2c1C do in these assays?
Dynein cargo inh: -0.68; Beta2AR agonist: 1; Mdm2-MdmX inh: 88*; MDM2 E3 inh: -12; UPR XBP1 act: -6; CHOP UPR activ: 7; Mdm2-MdmX conf: 48*; FLuc counter: 7

Results for COc1cccc(/C=C/C(=O)c2ccc3c(c2)OCO3)c1OC ?
Beta2AR agonist: 12; Mdm2-MdmX inh: 24; UPR XBP1 act: 0; CHOP UPR activ: 2

Results for CCN(Cc1ccccc1)S(=O)(=O)c1ccc(C(=O)N(CCCN(C)C)c2nc3c(C)c(C)ccc3s2)cc1 ?
Beta2AR agonist: 34; Mdm2-MdmX inh: 97*; UPR XBP1 act: 30; CHOP UPR activ: 5; Mdm2-MdmX conf: 46*; FLuc counter: 49*

What do the screens show for `O=C1CCNc2cc3ccccc3cc21`?
Dynein cargo inh: -0.68; Beta2AR agonist: -16; Mdm2-MdmX inh: 65*; MDM2 E3 inh: -16; UPR XBP1 act: 1; CHOP UPR activ: 1; Mdm2-MdmX conf: 61*; FLuc counter: 49*

How did O=C(Oc1c(-c2ccccc2)c(=O)n2c3c(cccc13)CC2)c1ccc(F)cc1 do in these assays?
Dynein cargo inh: -0.26; Beta2AR agonist: -7; Mdm2-MdmX inh: 54*; MDM2 E3 inh: -4; UPR XBP1 act: -1; CHOP UPR activ: 2; Mdm2-MdmX conf: 17

Results for CCCN1CCN(C(=O)c2c(Cl)cnn2C)CC1 ?
Beta2AR agonist: 6; Mdm2-MdmX inh: 15; UPR XBP1 act: -3; CHOP UPR activ: 5

Results for CCc1ccc(Nc2n[n+](-c3ccccc3)c(-c3ccc(OCc4ccccc4)cc3)s2)cc1 ?
Beta2AR agonist: -1; Mdm2-MdmX inh: 26; UPR XBP1 act: 0; CHOP UPR activ: 4

Results for O=C1c2ccccc2C(=O)c2c1cccc2-n1nnc2ccccc21 ?
Dynein cargo inh: -0.73; Beta2AR agonist: -8; Mdm2-MdmX inh: 14; UPR XBP1 act: 3; CHOP UPR activ: 2

Results for Cc1ccccc1Nc1c(-c2cccnc2)nc2ccccn12 ?
Dynein cargo inh: -0.48; Beta2AR agonist: 8; Mdm2-MdmX inh: 29; MDM2 E3 inh: -3; UPR XBP1 act: -3; CHOP UPR activ: 0

How did CCOC(=O)C(C)/C(C)=N/NC(=O)c1cc2ccccc2cc1O (centres undefined) do in these assays?
Dynein cargo inh: 0.47; Beta2AR agonist: -7; Mdm2-MdmX inh: 82*; MDM2 E3 inh: -13; UPR XBP1 act: 0; CHOP UPR activ: 3; Mdm2-MdmX conf: 81*; FLuc counter: 56*

Results for Cc1cc(/C=C2\Cc3ccccc3C2=O)c(C)n1-c1ccccc1 ?
Dynein cargo inh: 0.83; Beta2AR agonist: -24; Mdm2-MdmX inh: 80*; MDM2 E3 inh: -64; UPR XBP1 act: -8; CHOP UPR activ: -6; Mdm2-MdmX conf: 64*; FLuc counter: 73*

How did Cc1nn(-c2ccccc2Cl)c(Cl)c1/C=N/Nc1cccc(C(=O)O)c1 do in these assays?
Dynein cargo inh: 0.036; Beta2AR agonist: -4; Mdm2-MdmX inh: 73*; MDM2 E3 inh: -42; UPR XBP1 act: -5; CHOP UPR activ: -8; Mdm2-MdmX conf: 83*; FLuc counter: 124*

What do the screens show for `CN(C)C(=O)c1cc(C(=O)c2ccc(C(F)(F)F)cc2)c[nH]1`?
Beta2AR agonist: -8; Mdm2-MdmX inh: -29; UPR XBP1 act: 6; CHOP UPR activ: 5

Results for CC(=O)Nc1ccc(NC(=O)c2ccc(NC(=O)c3ccccc3)cc2)cc1 ?
Beta2AR agonist: 1; Mdm2-MdmX inh: 62*; UPR XBP1 act: -1; CHOP UPR activ: 0; Mdm2-MdmX conf: 17

How did N#C/C(C(=O)NCCc1ccccc1)=C1/N=C(NC(=O)c2cccs2)c2ccccc21 do in these assays?
Dynein cargo inh: 1.2; Beta2AR agonist: 3; Mdm2-MdmX inh: 39; MDM2 E3 inh: -18; UPR XBP1 act: 0; CHOP UPR activ: 0

Results for CCCN(CCC)S(=O)(=O)c1ccc(N2CCCC2=O)c([N+](=O)[O-])c1 ?
Dynein cargo inh: -0.39; Beta2AR agonist: -2; Mdm2-MdmX inh: 19; MDM2 E3 inh: 9; UPR XBP1 act: 2; CHOP UPR activ: 2

What do the screens show for `Cc1cccc(-c2cc3nc4c(c(N5CCOCC5)n3n2)CCCC4)c1`?
Dynein cargo inh: -0.52; Beta2AR agonist: 5; Mdm2-MdmX inh: 65*; UPR XBP1 act: 0; CHOP UPR activ: -1; Mdm2-MdmX conf: 33

Screening data from PubChem.
